Experimental data as given in the M2OR odorant receptor database.
Numbering of substitutions follows the chain as printed.

Assays:
Conditions in all cases: stereoisomer not certain
OR2T11 (Homo sapiens) = molecular target: T1, OR2T11 (Homo sapiens) (UniProt Q8NH01)
T1 sequence (whole entry): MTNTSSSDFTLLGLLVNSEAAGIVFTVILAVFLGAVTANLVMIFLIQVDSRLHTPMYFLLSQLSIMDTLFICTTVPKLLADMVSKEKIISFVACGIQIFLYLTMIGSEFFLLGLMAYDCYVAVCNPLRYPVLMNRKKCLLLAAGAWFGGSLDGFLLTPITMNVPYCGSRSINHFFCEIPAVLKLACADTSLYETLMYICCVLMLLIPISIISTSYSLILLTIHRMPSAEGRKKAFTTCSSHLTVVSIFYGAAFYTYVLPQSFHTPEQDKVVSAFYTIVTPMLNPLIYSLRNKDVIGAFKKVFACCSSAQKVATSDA
In short: (§1)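 Values were gathered from published papers (main text and supplementary material), with extra details requested from the original authors when needed, and checked for typos and inconsistencies. Each receptor–molecule pair is called responsive (active) if the original authors judged the measured signal statistically different from baseline, and non-responsive (inactive) otherwise. Assay methods varied by source, often transient mammalian cell-line luciferase assays. Recorded details include cell line, G-protein, co-transfected protein and tags.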

OR2T12 (Homo sapiens) = molecular target: T2, OR2T12 (Homo sapiens) (UniProt Q8NG77)
T2 sequence (whole entry): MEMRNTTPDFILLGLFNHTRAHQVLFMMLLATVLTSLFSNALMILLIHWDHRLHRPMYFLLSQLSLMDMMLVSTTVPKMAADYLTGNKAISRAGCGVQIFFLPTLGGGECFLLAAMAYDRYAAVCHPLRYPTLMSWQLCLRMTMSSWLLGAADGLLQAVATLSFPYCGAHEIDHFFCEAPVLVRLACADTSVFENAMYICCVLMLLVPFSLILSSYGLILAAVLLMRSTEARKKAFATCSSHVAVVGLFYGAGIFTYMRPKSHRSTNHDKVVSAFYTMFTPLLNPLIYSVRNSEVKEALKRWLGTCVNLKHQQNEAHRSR
In short: as §1

OR2T2 (Homo sapiens) = molecular target: T3, OR2T2 (Homo sapiens) (UniProt Q6IF00)
T3 sequence (whole entry): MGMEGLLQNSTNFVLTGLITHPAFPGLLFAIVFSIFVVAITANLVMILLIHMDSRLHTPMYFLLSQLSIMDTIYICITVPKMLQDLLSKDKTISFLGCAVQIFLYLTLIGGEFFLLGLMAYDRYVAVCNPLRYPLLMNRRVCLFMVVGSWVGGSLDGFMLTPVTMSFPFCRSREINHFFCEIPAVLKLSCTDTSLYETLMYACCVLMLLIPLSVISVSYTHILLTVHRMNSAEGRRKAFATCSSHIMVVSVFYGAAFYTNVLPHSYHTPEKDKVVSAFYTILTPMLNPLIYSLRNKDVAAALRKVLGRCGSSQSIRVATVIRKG
In short: as §1

OR2T2 L104F L262Q = test system: T4, OR2T2 L104F L262Q
T4 sequence (whole entry): T3 sequence (whole entry) with L104F, L262Q
In short: as §1

OR2T2 L104F = test system: T5, OR2T2 L104F
T5 sequence (whole entry): T3 sequence (whole entry) with L104F
In short: as §1

OR2T2 Q313H = test system: T6, OR2T2 Q313H
T6 sequence (whole entry): T3 sequence (whole entry) with Q313H
In short: as §1

OR2T27 (Homo sapiens) = molecular target: T7, OR2T27 (Homo sapiens) (UniProt Q8NH04)
T7 sequence (whole entry): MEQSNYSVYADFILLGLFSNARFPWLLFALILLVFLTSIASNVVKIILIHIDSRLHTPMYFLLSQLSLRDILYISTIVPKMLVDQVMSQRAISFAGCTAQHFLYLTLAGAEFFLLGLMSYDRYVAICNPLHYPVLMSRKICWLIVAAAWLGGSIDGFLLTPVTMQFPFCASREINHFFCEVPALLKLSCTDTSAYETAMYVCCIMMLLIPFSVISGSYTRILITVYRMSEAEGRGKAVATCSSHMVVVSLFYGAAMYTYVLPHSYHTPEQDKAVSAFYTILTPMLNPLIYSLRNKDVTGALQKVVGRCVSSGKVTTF
In short: as §1

OR2T29 (Homo sapiens) = molecular target: T8, OR2T29 (Homo sapiens) (UniProt Q8NH02)
T8 sequence (whole entry): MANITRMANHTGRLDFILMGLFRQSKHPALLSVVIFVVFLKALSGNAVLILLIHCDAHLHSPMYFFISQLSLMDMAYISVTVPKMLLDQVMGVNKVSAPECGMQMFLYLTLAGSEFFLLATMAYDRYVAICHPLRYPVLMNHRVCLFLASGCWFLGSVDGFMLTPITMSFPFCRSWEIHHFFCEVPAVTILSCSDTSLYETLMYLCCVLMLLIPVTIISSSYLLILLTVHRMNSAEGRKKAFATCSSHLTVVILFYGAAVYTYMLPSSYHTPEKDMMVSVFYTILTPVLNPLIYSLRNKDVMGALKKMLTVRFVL
In short: as §1

OR2T3 (Homo sapiens) = molecular target: T9, OR2T3 (Homo sapiens) (UniProt Q8NH03)
T9 sequence (whole entry): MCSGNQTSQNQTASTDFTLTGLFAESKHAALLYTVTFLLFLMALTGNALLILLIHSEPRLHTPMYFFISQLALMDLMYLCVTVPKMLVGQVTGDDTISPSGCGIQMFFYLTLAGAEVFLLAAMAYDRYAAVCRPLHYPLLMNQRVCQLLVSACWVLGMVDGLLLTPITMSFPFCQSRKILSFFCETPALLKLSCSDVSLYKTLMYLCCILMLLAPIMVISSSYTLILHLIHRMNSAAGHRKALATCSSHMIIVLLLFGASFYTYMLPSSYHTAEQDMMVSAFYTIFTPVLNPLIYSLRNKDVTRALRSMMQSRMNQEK
In short: as §1

OR2T3 L256F = test system: T10, OR2T3 L256F
T10 sequence (whole entry): T9 sequence (whole entry) with L256F
In short: as §1

OR2T3 R298C = test system: T11, OR2T3 R298C
T11 sequence (whole entry): T9 sequence (whole entry) with R298C
In short: as §1

OR2T3 Y109H = test system: T12, OR2T3 Y109H
T12 sequence (whole entry): T9 sequence (whole entry) with Y109H
In short: as §1

OR2T33 (Homo sapiens) = molecular target: T13, OR2T33 (Homo sapiens) (UniProt Q8NG76)
T13 sequence (whole entry): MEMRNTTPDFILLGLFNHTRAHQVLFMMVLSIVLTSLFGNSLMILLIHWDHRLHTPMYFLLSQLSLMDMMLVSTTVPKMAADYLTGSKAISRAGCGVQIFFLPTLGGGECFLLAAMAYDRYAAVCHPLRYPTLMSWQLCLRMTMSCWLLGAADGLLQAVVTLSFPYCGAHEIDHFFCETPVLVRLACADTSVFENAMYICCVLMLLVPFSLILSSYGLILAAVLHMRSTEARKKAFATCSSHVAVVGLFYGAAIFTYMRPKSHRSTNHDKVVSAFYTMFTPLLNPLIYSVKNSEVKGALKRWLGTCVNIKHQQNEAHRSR
In short: as §1

OR2T34 (Homo sapiens) = molecular target: T14, OR2T34 (Homo sapiens) (UniProt Q8NGX1)
T14 sequence (whole entry): T9 sequence (whole entry) with Y109H, T202M, M204T, A214T, H239R, P267R
In short: as §1

OR2T35 (Homo sapiens) = molecular target: T15, OR2T35 (Homo sapiens) (UniProt Q8NGX2)
T15 sequence (whole entry): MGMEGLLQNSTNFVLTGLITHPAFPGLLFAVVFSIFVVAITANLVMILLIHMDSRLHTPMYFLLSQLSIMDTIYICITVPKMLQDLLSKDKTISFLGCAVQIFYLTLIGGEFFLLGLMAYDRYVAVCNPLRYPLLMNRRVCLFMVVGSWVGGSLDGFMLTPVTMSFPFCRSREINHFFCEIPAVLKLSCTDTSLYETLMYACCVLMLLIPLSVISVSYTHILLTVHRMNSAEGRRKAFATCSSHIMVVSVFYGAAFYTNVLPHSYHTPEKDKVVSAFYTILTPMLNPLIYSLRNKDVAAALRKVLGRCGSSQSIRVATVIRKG
In short: as §1

OR2T4 (Homo sapiens) = molecular target: T16, OR2T4 (Homo sapiens) (UniProt Q8NH00)
T16 sequence (whole entry): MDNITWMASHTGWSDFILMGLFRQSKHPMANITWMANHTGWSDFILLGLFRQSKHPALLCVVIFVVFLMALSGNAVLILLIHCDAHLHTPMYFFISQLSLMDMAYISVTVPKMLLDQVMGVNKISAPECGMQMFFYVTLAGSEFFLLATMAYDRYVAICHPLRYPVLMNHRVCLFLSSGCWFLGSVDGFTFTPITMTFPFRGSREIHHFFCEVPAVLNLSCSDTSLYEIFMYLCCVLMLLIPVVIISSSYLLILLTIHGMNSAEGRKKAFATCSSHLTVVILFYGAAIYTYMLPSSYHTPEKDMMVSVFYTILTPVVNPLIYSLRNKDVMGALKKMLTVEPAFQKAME
In short: as §1

OR2T5 (Homo sapiens) = molecular target: T17, OR2T5 (Homo sapiens) (UniProt Q6IEZ7)
T17 sequence (whole entry): T8 sequence (whole entry) with R13K, Q24R
In short: as §1

OR2T5 K13R K41M G45E = test system: T18, OR2T5 K13R K41M G45E
T18 sequence (whole entry): T8 sequence (whole entry) with Q24R, K41M, G45E
In short: as §1

OR2T5 K13R L134F = test system: T19, OR2T5 K13R L134F
T19 sequence (whole entry): T8 sequence (whole entry) with Q24R, L134F
In short: as §1

OR2T6 (Homo sapiens) = molecular target: T20, OR2T6 (Homo sapiens) (UniProt Q8NHC8)
T20 sequence (whole entry): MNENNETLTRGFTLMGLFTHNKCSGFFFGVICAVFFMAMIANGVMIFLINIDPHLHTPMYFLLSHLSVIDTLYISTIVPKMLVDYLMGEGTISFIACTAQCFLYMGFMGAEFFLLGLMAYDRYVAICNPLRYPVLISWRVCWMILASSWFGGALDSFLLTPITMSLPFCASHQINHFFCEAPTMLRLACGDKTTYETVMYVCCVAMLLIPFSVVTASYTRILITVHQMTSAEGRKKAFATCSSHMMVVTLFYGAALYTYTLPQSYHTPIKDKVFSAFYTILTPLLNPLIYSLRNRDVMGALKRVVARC
In short: as §1

Measured: odorant receptor agonist call

Cc1cnc(C)c(C)n1
inactive: all assays above

CC(CC=O)c1ccc(C(C)(C)C)cc1 (stereo unspecified)
inactive: OR2T34 (Homo sapiens)

CC1=C(O)C(=O)C(C)O1 (stereo unspecified)
inactive: all assays above

CCCC(S)CCOC(C)=O (stereo unspecified)
inactive: all assays above
